Activity calls are given as the source filed them. No cut-off for these calls is given here.
Columns and labels:
[1] = molecular target: Bifunctional purine biosynthesis protein ATIC (Homo sapiens) (UniProt P31939); assay: Inhibition of AICARFTase in human KB cells expressing RFC/FR-alpha/PCFT assessed as cell growth inhibition measured after 96 hrs in presence of 320 uM AICA by Cell-Titer Blue fluorescence analysis; format: cell-based
[2] = tested on: KB; assay: Antiproliferative activity against human KB cells expressing human RFC/FR-alpha/PCFT assessed as reduction in cell viability measured after 96 hrs in presence of folic acid by Cell-Titer Blue fluorescence analysis; format: functional, cell-based
[3] = molecular target: T1, Trifunctional purine biosynthetic protein adenosine-3 (Homo sapiens, UniProt P22102); assay: Inhibition of GARFTase in human KB cells expressing RFC/FR-alpha/PCFT assessed as decrease in incorporation of [14C(U)]-glycine into [14C]formyl GAR incubated for 1 hr followed by addition of [14C(U)]-glycine measured after 16 hrs in presence of azaserine; format: cell-based
T1 sequence (P22102 whole entry): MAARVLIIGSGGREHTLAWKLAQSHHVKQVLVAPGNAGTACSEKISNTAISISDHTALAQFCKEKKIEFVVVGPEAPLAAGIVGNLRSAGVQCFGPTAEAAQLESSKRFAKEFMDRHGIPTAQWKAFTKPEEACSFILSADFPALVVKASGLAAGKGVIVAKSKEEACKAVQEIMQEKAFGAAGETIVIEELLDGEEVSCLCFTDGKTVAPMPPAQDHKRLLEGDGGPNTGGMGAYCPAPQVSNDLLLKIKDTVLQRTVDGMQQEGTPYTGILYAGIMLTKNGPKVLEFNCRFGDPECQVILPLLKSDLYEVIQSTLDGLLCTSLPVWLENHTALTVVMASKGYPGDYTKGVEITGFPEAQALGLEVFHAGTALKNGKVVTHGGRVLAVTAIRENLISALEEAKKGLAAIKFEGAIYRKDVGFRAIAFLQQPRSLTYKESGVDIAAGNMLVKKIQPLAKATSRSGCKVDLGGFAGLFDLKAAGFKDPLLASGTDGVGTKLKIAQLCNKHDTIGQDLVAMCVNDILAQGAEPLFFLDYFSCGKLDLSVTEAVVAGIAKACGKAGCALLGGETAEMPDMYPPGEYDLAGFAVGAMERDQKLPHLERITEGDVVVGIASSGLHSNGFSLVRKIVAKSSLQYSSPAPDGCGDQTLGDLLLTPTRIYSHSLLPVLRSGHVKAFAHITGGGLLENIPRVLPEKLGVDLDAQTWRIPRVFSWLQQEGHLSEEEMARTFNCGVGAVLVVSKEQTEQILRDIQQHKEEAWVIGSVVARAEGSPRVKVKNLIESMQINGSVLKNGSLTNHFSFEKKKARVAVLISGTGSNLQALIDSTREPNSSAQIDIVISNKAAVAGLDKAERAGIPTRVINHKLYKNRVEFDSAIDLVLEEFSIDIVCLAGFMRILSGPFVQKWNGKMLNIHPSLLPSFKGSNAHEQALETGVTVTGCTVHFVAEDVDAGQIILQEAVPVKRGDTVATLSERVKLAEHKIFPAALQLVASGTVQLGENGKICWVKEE

[4] = molecular target: T2, Proton-coupled folate transporter (Homo sapiens) (UniProt Q96NT5); assay: Inhibition of [3H]MTX uptake at human PCFT expressed in Chinese hamster R2/PCFT4 cells at 10 uM and pH 5.5 measured after 5 mins; format: cell-based
T2 sequence (whole entry): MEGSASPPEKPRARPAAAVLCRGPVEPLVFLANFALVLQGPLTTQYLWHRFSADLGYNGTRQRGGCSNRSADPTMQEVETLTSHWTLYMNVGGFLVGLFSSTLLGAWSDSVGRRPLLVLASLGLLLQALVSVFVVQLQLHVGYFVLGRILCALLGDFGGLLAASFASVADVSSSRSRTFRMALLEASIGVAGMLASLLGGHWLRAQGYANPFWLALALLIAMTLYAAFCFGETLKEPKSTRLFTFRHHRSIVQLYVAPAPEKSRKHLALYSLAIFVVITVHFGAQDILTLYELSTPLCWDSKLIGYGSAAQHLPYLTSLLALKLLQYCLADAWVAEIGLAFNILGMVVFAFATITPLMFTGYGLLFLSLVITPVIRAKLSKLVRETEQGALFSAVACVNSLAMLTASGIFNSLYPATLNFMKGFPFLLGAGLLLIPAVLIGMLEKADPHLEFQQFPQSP

[5] = molecular target: T1, Trifunctional purine biosynthetic protein adenosine-3; assay: Inhibition of recombinant N-terminal 6His-tagged human GARFTase assessed as formation of 5,8-dideazafolate from 10-formyl-5,8-dideazafolic acid measured at every 15 seconds over 20 min by spectrophotometric analysis
[6] = Cytotoxicity in RFC-null Chinese hamster R2 cells assessed as reduction in cell viability measured after 96 hrs by Cell-Titer Blue fluorescence analysis; format: cell-based; details: Cricetulus griseus, R2, 96 h
[7] = molecular target: T3, GAR transformylase/AICAR transformylase (Homo sapiens) (UniProt P31939+P22102); assay: Inhibition of GARFTase/AICARFTase in human KB cells expressing RFC/FR-alpha/PCFT assessed as cell growth inhibition measured after 96 hrs in presence of 10 uM thymidine by Cell-Titer Blue fluorescence analysis; format: cell-based
T3 sequence (P31939 whole entry, looked up, one chain of several): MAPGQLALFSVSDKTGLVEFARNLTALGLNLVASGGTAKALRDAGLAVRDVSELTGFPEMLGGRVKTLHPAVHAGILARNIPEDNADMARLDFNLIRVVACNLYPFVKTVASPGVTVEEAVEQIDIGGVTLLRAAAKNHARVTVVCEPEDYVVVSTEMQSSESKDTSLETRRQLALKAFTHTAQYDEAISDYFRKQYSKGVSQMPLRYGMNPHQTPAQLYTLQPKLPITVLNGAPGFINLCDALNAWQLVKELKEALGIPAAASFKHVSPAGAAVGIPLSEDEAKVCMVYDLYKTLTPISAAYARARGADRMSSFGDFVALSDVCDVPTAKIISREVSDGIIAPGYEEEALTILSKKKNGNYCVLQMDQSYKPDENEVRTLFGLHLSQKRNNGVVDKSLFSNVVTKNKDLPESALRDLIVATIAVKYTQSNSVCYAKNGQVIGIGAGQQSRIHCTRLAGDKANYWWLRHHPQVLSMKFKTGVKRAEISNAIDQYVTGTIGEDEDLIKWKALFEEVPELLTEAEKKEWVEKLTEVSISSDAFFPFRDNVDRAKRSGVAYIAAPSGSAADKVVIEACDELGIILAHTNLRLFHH

[8] = molecular target: T2, Proton-coupled folate transporter (Homo sapiens); assay: Inhibition of [3H]MTX uptake at human PCFT expressed in Chinese hamster R2/PCFT4 cells at 10 uM and pH 6.8 measured after 5 mins; format: cell-based
[9] = molecular target: T2, Proton-coupled folate transporter (Homo sapiens); assay: Inhibition of [3H]MTX uptake at human PCFT expressed in Chinese hamster R2/PCFT4 cells at 1 uM and pH 5.5 measured after 5 mins; format: cell-based
[10] = Cytotoxicity in PCFT-null Chinese hamster R2 cells assessed as reduction in cell viability measured after 96 hrs by Cell-Titer Blue fluorescence analysis; format: cell-based; details: Cricetulus griseus, R2, 96 h
[11] = molecular target: T3, GAR transformylase/AICAR transformylase (Homo sapiens); assay: Inhibition of GARFTase/AICARFTase in human KB cells expressing RFC/FR-alpha/PCFT assessed as cell growth inhibition measured after 96 hrs in presence of 60 uM adenosine by Cell-Titer Blue fluorescence analysis; format: cell-based
[12] = molecular target: Folate receptor alpha (Homo sapiens) (UniProt P15328); assay: Displacement of [3H]folic acid from human FR-alpha receptor expressed in Chinese hamster RT16 cells measured after 15 mins relative to folic acid; format: cell-based; set-up: concentration or dose not given beside the values
Sequence of Folate receptor alpha (Homo sapiens) (P15328 25-234 limits assumed): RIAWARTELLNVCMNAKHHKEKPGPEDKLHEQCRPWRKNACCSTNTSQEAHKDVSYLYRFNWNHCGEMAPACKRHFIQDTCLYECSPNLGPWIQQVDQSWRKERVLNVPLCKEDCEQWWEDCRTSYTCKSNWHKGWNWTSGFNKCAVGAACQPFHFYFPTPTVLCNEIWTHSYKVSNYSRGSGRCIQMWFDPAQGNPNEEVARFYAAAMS

[13] = tested on: KB; assay: Antiproliferative activity against human KB cells expressing human RFC/FR-alpha/PCFT assessed as reduction in cell viability measured after 96 hrs by Cell-Titer Blue fluorescence analysis; format: functional, cell-based
[14] = molecular target: T4, Proton-coupled folate transporter (Homo sapiens, UniProt Q96NT5); assay: Inhibition of [3H]MTX uptake at human PCFT expressed in Chinese hamster R2/PCFT4 cells at pH 5.5 measured after 5 mins by Dixon plot analysis; format: cell-based
T4 sequence (Q96NT5 whole entry): T2 sequence (whole entry)

[15] = Toxicity in folate-deficient diet fed SCID mouse xenografted with human IGROV1 cells assessed as body weight loss at 28 mg/kg, iv administered […] post 2 days of tumor implantation measured after 48 hrs of last dosage; format: organism-based; details: in vivo
Method in brief: (§1)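 Female NCR SCID mice (11 weeks old, ~20 g) are fed a folate-deficient diet from 14 days before implant. IGROV1 fragments (30–60 mg) are trocar-implanted subcutaneously in both flanks, and mice are randomised at 5/group. Tail-vein dosing starts on day 2: 28 mg/kg/inj Q3dx5, or 96 or 150 mg/kg/inj Q3dx4. Vehicle is 5% ethanol, 1% Tween-80, 0.5% NaHCO3 in water at pH 6.5. Caliper tumor mass is (a×b²)/2, T/C is taken when controls reach 700–1200 mg, and weights are recorded daily.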

[16] = tested on: IGROV-1; assay: Antiproliferative activity against human IGROV1 cells expressing human FR-alpha/PCFT assessed as reduction in cell viability measured after 96 hrs by Cell-Titer Blue fluorescence analysis; format: functional, cell-based; details: IGROV-1, 96 h
[17] = Toxicity in folate-deficient diet fed SCID mouse xenografted with human IGROV1 cells assessed as body weight loss at 28 mg/kg, iv administered […] post 2 days of tumor implantation measured during compound treatment; format: organism-based; details: in vivo, 48 h; method in brief: as §1
[18] = Toxicity in standard diet fed SCID mouse xenografted with human IGROV1 cells assessed as body weight loss at 28 mg/kg, iv administered […] post 2 days of tumor implantation measured during compound treatment; format: organism-based; details: in vivo, 48 h
Method in brief: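 Standard-diet female NCR SCID mice bearing bilateral s.c. IGROV1 fragments; i.v. tail-vein dosing from day 2 post-implant, Q3dx5, vehicle 5% ethanol/1% Tween-80/0.5% NaHCO3 in water, pH 6.5; mice weighed and assessed daily during and after treatment; weight loss recorded as nadir.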

[19] = tested on: IGROV-1; assay: Antitumor activity against human IGROV1 cells xenografted into folate-deficient diet fed SCID mouse assessed as tumor growth at 96 mg/kg, iv administered […] post 2 days of tumor implantation measured on day 20 relative to control; format: functional
Method in brief: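 Female NCR SCID mice, 11 weeks, ~20 g, on folate-deficient or standard diet from 14 days pre-implant; bilateral s.c. IGROV1 fragments (30–60 mg); 5 mice/group; tail-vein dosing from day 2 (Q3d schedules) in 5% ethanol, 1% Tween-80, 0.5% NaHCO3, water, pH 6.5; caliper mass (a×b²)/2; T/C and T−C delay.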

[20] = tested on: IGROV-1; assay: Antitumor activity against human IGROV1 cells xenografted into folate-deficient diet fed SCID mouse assessed as tumor growth delay at 96 mg/kg, iv administered […] post 2 days of tumor implantation; format: functional
[21] = tested on: IGROV-1; assay: Antitumor activity against human IGROV1 cells xenografted into folate-deficient diet fed SCID mouse assessed as tumor growth at 28 mg/kg, iv administered […] post 2 days of tumor implantation measured on day 20 relative to control; format: functional; method in brief: as §1
[22] = tested on: IGROV-1; assay: Antiproliferative activity against human IGROV1 cells expressing human FR-alpha/PCFT assessed as reduction in cell viability measured after 96 hrs in presence of folic acid by Cell-Titer Blue fluorescence analysis; format: functional, cell-based; details: IGROV-1, 96 h
[23] = tested on: IGROV-1; assay: Antitumor activity against human IGROV1 cells xenografted into folate-deficient diet fed SCID mouse assessed as tumor cell kill at 28 mg/kg, iv administered […] post 2 days of tumor implantation measured on day 20; format: functional; method in brief: as §1
[24] = tested on: IGROV-1; assay: Antitumor activity against human IGROV1 cells xenografted into folate-deficient diet fed SCID mouse assessed as tumor cell kill at 96 mg/kg, iv administered […] post 2 days of tumor implantation measured on day 20; format: functional
[25] = Toxicity in folate-deficient diet fed SCID mouse xenografted with human IGROV1 cells assessed as body weight loss at 96 and 150 mg/kg, iv administered […] post 2 days of tumor implantation measured after 48 hrs of last dosage; format: organism-based; details: in vivo; method in brief: as §1
[26] = molecular target: Folate receptor beta (Homo sapiens) (UniProt P14207); assay: Displacement of [3H]folic acid from human FR-beta receptor expressed in Chinese hamster D4 cells measured after 15 mins relative to folic acid; format: cell-based
Sequence of Folate receptor beta (Homo sapiens) (P14207 17-230 limits assumed): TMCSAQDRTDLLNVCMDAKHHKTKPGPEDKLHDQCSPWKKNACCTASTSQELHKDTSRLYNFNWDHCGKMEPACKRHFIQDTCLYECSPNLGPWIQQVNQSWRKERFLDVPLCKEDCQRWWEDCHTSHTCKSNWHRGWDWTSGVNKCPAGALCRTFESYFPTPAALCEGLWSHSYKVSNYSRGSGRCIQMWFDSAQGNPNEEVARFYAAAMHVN

Sequence of Bifunctional purine biosynthesis protein ATIC (Homo sapiens) (P31939 whole entry, looked up): as the sequence (P31939 whole entry, looked up, one chain of several) above

SMILES	inhibition [1]	IC50 [2]	IC50 [3]	inhibition [4]	Ki [5]	inhibition [7]	inhibition [8]	inhibition [9]	inhibition [11]	inhibition [12]	IC50 [13]	Ki [14]	IC50 [6]	IC50 [10]	further results
CC(=O)N(CCc1cc2c(=O)[nH]c(N)nc2[nH]1)c1ccc(C(=O)N[C@@H](CCC(=O)O)C(=O)O)cc1	Active	> 1000 nM	5.58 nM	80 to 90%	62 nM	Active	Active	30 to 60%	inactive	< 15%	2.57 nM	1680 nM	> 1000 nM	> 1000 nM	
Nc1nc2[nH]c(CCCc3ccc(C(=O)N[C@@H](CCC(=O)O)C(=O)O)s3)cc2c(=O)[nH]1															Activity [15]: Non-Toxic; IC50 [16]: 0.95 nM; Activity [17]: 15%; Activity [18]: Non-Toxic; T/C [19]: 29%; Time [20]: 9 days; T/C [21]: 35%; IC50 [22]: 213 nM; LCK [23]: 1.4; LCK [24]: 1.4; Activity [25]: Non-Toxic
Nc1nc2[nH]c(CCN(C(=O)C(F)(F)F)c3ccc(C(=O)N[C@@H](CCC(=O)O)C(=O)O)cc3)cc2c(=O)[nH]1	Active	924 nM	4.95 nM	80 to 90%	122 nM	Active	40 to 60%	30 to 60%	inactive	< 15%	0.56 nM	800 nM	> 1000 nM	> 1000 nM	
Nc1nc2[nH]c(CCSc3ccc(C(=O)N[C@@H](CCC(=O)O)C(=O)O)cc3)cc2c(=O)[nH]1	Active	> 1000 nM	5.25 nM	80 to 90%	201 nM	Active	Active	30 to 60%	inactive	60 to 110%	1.66 nM	1480 nM	> 1000 nM	> 1000 nM	inhibition [26]: 60 to 110%

More lines, main results first:

inhibition [1]	IC50 [2]	IC50 [3]	inhibition [4]	Ki [5]	inhibition [7]	inhibition [8]	inhibition [9]	inhibition [11]	inhibition [12]	IC50 [13]	Ki [14]	SMILES	IC50 [6]	IC50 [10]	further results
Active	704 nM	6.62 nM	80 to 90%	61 nM	Active	40 to 60%	30 to 60%	inactive	60 to 110%	0.34 nM	640 nM	Nc1nc2[nH]c(CCOc3ccc(C(=O)N[C@@H](CCC(=O)O)C(=O)O)cc3)cc2c(=O)[nH]1	940 nM	> 1000 nM	inhibition [26]: 60 to 110%
			Active			40 to 60%	Active				220 nM	Nc1nc2[nH]c(CCCc3ccc(C(=O)N[C@@H](CCC(=O)O)C(=O)O)cc3)cc2c(=O)[nH]1			IC50 [22]: > 1000 nM
Active	> 1000 nM	2.11 nM	80 to 90%	99 nM	Active	Active	30 to 60%	inactive	< 15%	2.09 nM	730 nM	Nc1nc2[nH]c(CCN(C=O)c3ccc(C(=O)N[C@@H](CCC(=O)O)C(=O)O)cc3)cc2c(=O)[nH]1	> 1000 nM	> 1000 nM	

— ChEMBL document CHEMBL4431326, “Tumor Targeting with Novel 6-Substituted Pyrrolo [2,3-d] Pyrimidine Antifolates with Heteroatom Bridge Substitutions via Cellular Uptake by Folate Receptor α and the Proton-Coupled Folate Transporter and Inhibition of de Novo Purine Nucleotide Biosynthesis” (J Med Chem, 2016)
